Nine compounds from ChEMBL document CHEMBL3351242, “Tetrahydroxanthene-1,3(2H)-dione derivatives from Uvaria valderramensis” (2014) can be followed below.

Each structure is given as a SMILES string. Values after ≈ are worked out from the molar mass of the structure shown. Active and inactive are the calls of the source.

Assay type in all cases: functional
The subject of experiment [1] is Mycobacterium tuberculosis. Description: Antitubercular activity against Mycobacterium tuberculosis H37Rv by MABA assay. In outline:
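Microplate Alamar Blue assay on the H37Rv strain, with rifampin, isoniazid and streptomycin as positive drug controls; values reported as MIC in μg/mL.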
Background: Alamar Blue is a resazurin reagent that responds to reducing activity.

A further experiment deals with HUVEC. Description: Cytotoxicity against HUVEC. The conditions noted are these: Homo sapiens. In outline: (§1)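 Growth inhibition measured colorimetrically with CellTiter-Blue and MTT read-outs, with imatinib as reference drug; values reported as GI50 in μg/mL.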
The subject of the next experiment is K562. Description: Cytotoxicity against human K562 cells. The method, boiled down:
as §1

The next experiment has as its system HeLa. Description: Cytotoxicity against human HeLa cells. The method, boiled down: as §1

Regarding `COc1ccc2c(c1)C[C@]1(OC)C(=O)/C(=C(O)/C=C/c3ccccc3)C(=O)C[C@@]1(OC)O2`, in experiment [1], the MIC (as a rule, the smallest concentration in the dilution series that meets the test's criterion for growth inhibition) was 10 µg/mL (≈ 22.9 µM).
For `CC(=O)O[C@@H]1C(=O)C=COC=C1COC(=O)c1ccccc1`, the GI50 (usually the concentration that inhibits growth by half) in the experiment on HUVEC came to 5.4 µg/mL (≈ 17.9 µM); in the experiment with K562 it was 1.4 µg/mL (≈ 4.63 µM). In experiment [1], the MIC was determined as 32 µg/mL (≈ 106 µM).
`COc1ccc2c(c1)C[C@]1(O)C(=O)/C(=C(O)/C=C/c3ccccc3)C(=O)C[C@@]1(OC)O2` (relative stereo): in experiment [1], the MIC entry is “inactive”.
Same read-out and setting: the figure for `COc1ccc(C[C@H]2c3cc(O)c(OC)cc3CCN2C)cc1O` [(S)-RETICULINE] is 32 µg/mL (≈ 97.1 µM).
For the compound `COc1cccc2c1C(=O)c1c(O)c3c(c(O)c1C2=O)C[C@@](O)(C(=O)CO)C[C@@H]3O[C@H]1C[C@H](N)[C@H](O)[C@H](C)O1` [DOXORUBICIN], the GI50 in the experiment with HUVEC was found to be 0.1 µg/mL (≈ 0.184 µM); in the experiment with K562 it was 1 µg/mL (≈ 1.84 µM). Also, the CC50 (commonly the concentration giving 50% cytotoxicity) in the experiment with HeLa turned out to be 2 µg/mL (≈ 3.68 µM).
For `Cc1ccc(NC(=O)c2ccc(CN3CCN(C)CC3)cc2)cc1Nc1nccc(-c2cccnc2)n1` [IMATINIB] the same measures were more than 10 µg/mL, 0.1 µg/mL (≈ 0.203 µM) and more than 10 µg/mL.
`NNC(=O)c1ccncc1` [ISONIAZID] displayed a minimum inhibitory concentration (MIC) in experiment [1] of 0.63 µg/mL (≈ 4.59 µM).
The same measure, in the same setting: the figure for `CO[C@H]1/C=C/O[C@@]2(C)Oc3c(C)c(O)c4c(O)c(c(/C=N/N5CCN(C)CC5)c(O)c4c3C2=O)NC(=O)/C(C)=C\C=C\[C@H](C)[C@H](O)[C@@H](C)[C@@H](O)[C@@H](C)[C@H](OC(C)=O)[C@@H]1C` [RIFAMPIN] is 0.15 µg/mL (≈ 0.182 µM).
Still for that read-out and setting: the result for `CN[C@@H]1[C@H](O[C@H]2[C@H](O[C@H]3[C@H](O)[C@@H](O)[C@H](N=C(N)N)[C@@H](O)[C@@H]3N=C(N)N)O[C@@H](C)[C@]2(O)C=O)O[C@@H](CO)[C@H](O)[C@H]1O` [STREPTOMYCIN] reads 0.83 µg/mL (≈ 1.43 µM).
